From ChEMBL document CHEMBL4390675, “Dopamine D4 Receptor-Selective Compounds Reveal Structure-Activity Relationships that Engender Agonist Efficacy” (J Med Chem, 2019)
The source made the active and inactive calls. The rule behind the calls is not given here.

Tests used:
[1] = molecular target: T1, D(4) dopamine receptor (Homo sapiens, UniProt P21917); test: Agonist activity at human D4 receptor expressed in CHOK1 cells assessed as inhibition of forskolin-induced cAMP accumulation measured after 30 mins by Eu-cAMP tracer based TR-FRET assay; type: functional, cell-based
T1 sequence (P21917 whole entry): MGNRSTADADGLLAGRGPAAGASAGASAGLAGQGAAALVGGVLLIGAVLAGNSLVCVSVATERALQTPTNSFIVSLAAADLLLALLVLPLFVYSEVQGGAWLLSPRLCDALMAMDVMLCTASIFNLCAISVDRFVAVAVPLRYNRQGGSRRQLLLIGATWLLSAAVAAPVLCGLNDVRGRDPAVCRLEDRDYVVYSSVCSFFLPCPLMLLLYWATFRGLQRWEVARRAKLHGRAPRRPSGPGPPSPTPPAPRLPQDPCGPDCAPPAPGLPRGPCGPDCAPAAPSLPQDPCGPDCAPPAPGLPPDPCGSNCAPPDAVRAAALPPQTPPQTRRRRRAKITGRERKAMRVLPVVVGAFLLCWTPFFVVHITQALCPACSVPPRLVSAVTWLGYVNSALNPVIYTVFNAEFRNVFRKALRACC
In short: (§1)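 LANCE Ultra TR-FRET cAMP assay in CHO-K1 cells stably expressing human D2R long isoform or D4R. Cells were plated in HBSS/5 mM HEPES/0.2 μM metabisulfite, then immediately given compound plus forskolin (10 μM final) for 30 min at room temperature. Eu-cAMP tracer and ULight-anti-cAMP were added for 2 h in the dark. Values are % of maximal dopamine signal, nonlinear regression of triplicate runs, n = 3–4.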

[2] = molecular target: T2, D(3) dopamine receptor (Homo sapiens, UniProt P35462); test: Agonist activity at human D3 receptor expressed in CHOK1 cells assessed as induction of beta-arrestin recruitment measured after 90 mins by luminescence assay; type: cell-based
In short: (§2)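 PathHunter enzyme-complementation assay in CHO-K1 cells stably expressing human D2R long isoform, D3R or D4R, seeded overnight in Ham's F12/10% FBS. Compounds were diluted in PBS with 0.2 μM sodium metabisulfite and applied at multiple concentrations for 90 min at 37 °C. Detection reagent was added for 45–60 min at room temperature, then luminescence was read. Values are % of maximal dopamine response, from nonlinear regression of triplicate runs, mean ± SEM, n = 3–4.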

[3] = molecular target: T3, D(2) dopamine receptor (Homo sapiens, UniProt P14416); test: Agonist activity at human D2L receptor expressed in CHOK1 cells assessed as induction of beta-arrestin recruitment measured after 90 mins by luminescence assay; type: cell-based; in short: as §2
[4] = molecular target: T2, D(3) dopamine receptor; test: Displacement of [3H]N-methylspiperone from human D3 receptor expressed in HEK293 cell membranes measured after 60 mins by scintillation counting method
In short: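 HEK293 cells stably expressing human D3R; membranes in EBSS buffer pH 7.4, stored at −80 °C. 20 μg protein/well with 0.4 nM [3H]N-methylspiperone (final), half-log dilutions in 30% DMSO, in triplicate. 60 min at room temperature, then GF/B filtration. Nonspecific binding with 10 μM (+)-butaclamol.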

[5] = molecular target: T1, D(4) dopamine receptor; test: Displacement of [3H]N-methylspiperone from human D4.4 receptor expressed in HEK293 cell membranes measured after 60 mins by scintillation counting method
In short: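 Frozen HEK293 membranes stably expressing human D4.4R (30 μg/well) in EBSS-bicarbonate buffer, pH 7.4, were incubated with 0.4 nM [3H]N-methylspiperone and half-log compound dilutions (30% DMSO vehicle) for 60 min at room temperature. Nonspecific binding was defined by 10 μM (+)-butaclamol. Samples were filtered on GF/B filters and counted by scintillation.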

[6] = molecular target: T1, D(4) dopamine receptor; test: Antagonist activity at human D4 receptor expressed in CHOK1 cells assessed as inhibition of dopamine-induced beta-arrestin recruitment measured after 90 mins by luminescence assay; type: cell-based; conditions: read-out: IC50
[7] = molecular target: T3, D(2) dopamine receptor; test: Agonist activity at human D2L receptor expressed in CHOK1 cells assessed as inhibition of forskolin-induced cAMP accumulation measured after 30 mins by Eu-cAMP tracer based TR-FRET assay; type: cell-based; in short: as §1
[8] = molecular target: T3, D(2) dopamine receptor; test: Antagonist activity at human D2L receptor expressed in CHOK1 cells assessed as inhibition of dopamine-induced beta-arrestin recruitment measured after 90 mins by luminescence assay relative to control; type: cell-based
In short: (§3)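 Antagonist-mode PathHunter β-arrestin assay in CHO-K1 cells stably expressing human D2R long isoform or D3R, seeded overnight. Compound dilutions in PBS with 0.2 μM metabisulfite were co-incubated with an EC80 dopamine concentration for 90 min at 37 °C. Detection reagent was added for 45–60 min at room temperature, then luminescence was read. Values are % of dopamine EC80 response, from nonlinear regression of triplicate runs, n = 3–4.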

[9] = molecular target: T2, D(3) dopamine receptor; test: Antagonist activity at human D3 receptor expressed in CHOK1 cells assessed as inhibition of dopamine-induced beta-arrestin recruitment measured after 90 mins by luminescence assay; type: cell-based; in short: as §3
[10] = molecular target: T1, D(4) dopamine receptor; test: Antagonist activity at human D4 receptor expressed in CHOK1 cells assessed as suppression of dopamine-induced inhibition of forskolin-stimulated cAMP accumulation measured after 30 mins by Eu-cAMP tracer based TR-FRET assay; type: functional, cell-based
[11] = molecular target: T3, D(2) dopamine receptor; test: Antagonist activity at human D2L receptor expressed in CHOK1 cells assessed as suppression of dopamine-induced inhibition of forskolin-stimulated cAMP accumulation measured after 30 mins by Eu-cAMP tracer based TR-FRET assay relative to dopamine; type: cell-based; conditions: 0.5 h
[12] = molecular target: T1, D(4) dopamine receptor; test: Agonist activity at human D4 receptor expressed in CHOK1 cells assessed as induction of beta-arrestin recruitment measured after 90 mins by luminescence assay; type: cell-based; in short: as §2
[13] = molecular target: T2, D(3) dopamine receptor; test: Displacement of [3H](R)-(+)-7-OH-DPAT from human D3 receptor expressed in HEK293 cell membranes measured after 90 mins by scintillation counting method
In short: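 Fresh HEK293 hD3R membranes (40 μg/well) in 50 mM Tris, 10 mM MgCl2, 1 mM EDTA, pH 7.4 were incubated with 0.5 nM [3H]-(R)-(+)-7-OH-DPAT and half-log compound dilutions in 30% DMSO for 90 min at room temperature. Nonspecific binding was defined with 10 μM (+)-butaclamol. Samples were filtered on PEI-soaked GF/B filters and counted by scintillation.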

[14] = molecular target: T4, D(4) dopamine receptor (Homo sapiens) (UniProt P21917); test: Antagonist activity at human D4 receptor expressed in CHOK1 cells assessed as inhibition of dopamine-induced beta-arrestin recruitment measured after 90 mins by luminescence assay relative to control; type: cell-based; design: concentration or dose not given beside the values
T4 sequence (whole entry): T1 sequence (P21917 whole entry)

[15] = molecular target: T1, D(4) dopamine receptor; test: Displacement of [3H](R)-(+)-7-OH-DPAT from human D4.4 receptor expressed in HEK293 cell membranes measured after 90 mins by scintillation counting method
In short: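 HEK293 cells stably expressing human D4.4R; membranes used fresh in 50 mM Tris, 10 mM MgCl2, 1 mM EDTA, pH 7.4. 60 μg protein/well with 3 nM [3H]-(R)-(+)-7-OH-DPAT (final), half-log dilutions in 30% DMSO, in triplicate. 90 min at room temperature, then GF/B filtration. Nonspecific binding with 10 μM (+)-butaclamol.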

[16] = molecular target: T4, D(4) dopamine receptor (Homo sapiens); test: Agonist activity at human D4 receptor expressed in CHOK1 cells assessed as inhibition of forskolin-induced cAMP accumulation measured after 30 mins by Eu-cAMP tracer based TR-FRET assay relative to dopamine; type: functional, cell-based; in short: as §1
[17] = molecular target: T4, D(4) dopamine receptor (Homo sapiens); test: Antagonist activity at human D4 receptor expressed in CHOK1 cells assessed as suppression of dopamine-induced inhibition of forskolin-stimulated cAMP accumulation measured after 30 mins by Eu-cAMP tracer based TR-FRET assay relative to dopamine; type: functional, cell-based; design: concentration or dose not given beside the values
[18] = molecular target: T4, D(4) dopamine receptor (Homo sapiens); test: Agonist activity at human D4 receptor expressed in CHOK1 cells assessed as induction of beta-arrestin recruitment measured after 90 mins by luminescence assay relative to control; type: cell-based; in short: as §2
[19] = molecular target: D(1A) dopamine receptor (Homo sapiens) (UniProt P21728); test: Agonist activity at D1 receptor (unknown origin) stably expressed in CHOK1 cells assessed as induction of beta-arrestin recruitment measured after 90 mins by luminescence assay; type: cell-based
[20] = molecular target: D(1B) dopamine receptor (Homo sapiens) (UniProt P21918); test: Agonist activity at D5 receptor (unknown origin) stably expressed in CHOK1 cells assessed as induction of beta-arrestin recruitment measured after 90 mins by luminescence assay; type: cell-based
[21] = molecular target: D(1A) dopamine receptor (Homo sapiens) (UniProt P21728); test: Antagonist activity at D1 receptor (unknown origin) stably expressed in CHOK1 cells assessed as inhibition of dopamine-induced beta-arrestin recruitment measured after 90 mins by luminescence assay; type: cell-based
[22] = molecular target: D(1B) dopamine receptor (Homo sapiens) (UniProt P21918); test: Antagonist activity at D5 receptor (unknown origin) stably expressed in CHOK1 cells assessed as inhibition of dopamine-induced beta-arrestin recruitment measured after 90 mins by luminescence assay; type: cell-based

T2 sequence (P35462 whole entry, canonical isoform): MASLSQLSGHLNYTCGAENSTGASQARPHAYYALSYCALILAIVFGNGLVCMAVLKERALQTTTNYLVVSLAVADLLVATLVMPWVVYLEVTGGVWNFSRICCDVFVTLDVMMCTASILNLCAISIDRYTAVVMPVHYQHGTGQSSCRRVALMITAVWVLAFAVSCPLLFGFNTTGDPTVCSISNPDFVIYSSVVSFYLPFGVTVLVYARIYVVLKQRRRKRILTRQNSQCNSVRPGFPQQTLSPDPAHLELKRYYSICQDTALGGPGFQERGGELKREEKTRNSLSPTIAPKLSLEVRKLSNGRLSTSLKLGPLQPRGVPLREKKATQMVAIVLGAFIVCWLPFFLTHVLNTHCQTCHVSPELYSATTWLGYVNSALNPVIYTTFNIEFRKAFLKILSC
T3 sequence (P14416 whole entry): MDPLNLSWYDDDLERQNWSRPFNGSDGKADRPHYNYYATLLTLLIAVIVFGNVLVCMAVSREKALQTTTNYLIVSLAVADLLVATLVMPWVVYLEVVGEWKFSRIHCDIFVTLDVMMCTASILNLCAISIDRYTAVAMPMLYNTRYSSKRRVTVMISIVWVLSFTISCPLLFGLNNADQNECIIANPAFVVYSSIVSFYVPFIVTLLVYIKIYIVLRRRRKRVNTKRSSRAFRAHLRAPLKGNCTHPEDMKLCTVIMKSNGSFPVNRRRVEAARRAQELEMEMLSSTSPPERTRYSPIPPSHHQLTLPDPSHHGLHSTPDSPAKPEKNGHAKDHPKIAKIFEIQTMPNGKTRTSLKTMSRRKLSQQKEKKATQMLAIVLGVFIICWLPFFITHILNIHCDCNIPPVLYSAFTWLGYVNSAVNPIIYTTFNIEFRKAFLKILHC
Sequence of D(1B) dopamine receptor (Homo sapiens) (P21918 whole entry): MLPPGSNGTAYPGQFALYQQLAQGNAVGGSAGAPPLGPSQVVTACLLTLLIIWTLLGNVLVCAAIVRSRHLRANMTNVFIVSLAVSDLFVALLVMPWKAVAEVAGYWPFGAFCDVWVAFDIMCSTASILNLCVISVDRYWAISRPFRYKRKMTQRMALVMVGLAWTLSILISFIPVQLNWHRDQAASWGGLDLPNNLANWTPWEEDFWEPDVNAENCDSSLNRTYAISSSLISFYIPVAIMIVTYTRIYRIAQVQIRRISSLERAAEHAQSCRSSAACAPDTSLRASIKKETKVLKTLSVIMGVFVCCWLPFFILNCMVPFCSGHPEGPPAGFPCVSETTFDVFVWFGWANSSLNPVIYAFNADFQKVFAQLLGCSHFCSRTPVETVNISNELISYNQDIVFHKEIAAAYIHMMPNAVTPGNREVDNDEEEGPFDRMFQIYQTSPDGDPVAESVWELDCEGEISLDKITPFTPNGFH
Sequence of D(1A) dopamine receptor (Homo sapiens) (P21728 whole entry): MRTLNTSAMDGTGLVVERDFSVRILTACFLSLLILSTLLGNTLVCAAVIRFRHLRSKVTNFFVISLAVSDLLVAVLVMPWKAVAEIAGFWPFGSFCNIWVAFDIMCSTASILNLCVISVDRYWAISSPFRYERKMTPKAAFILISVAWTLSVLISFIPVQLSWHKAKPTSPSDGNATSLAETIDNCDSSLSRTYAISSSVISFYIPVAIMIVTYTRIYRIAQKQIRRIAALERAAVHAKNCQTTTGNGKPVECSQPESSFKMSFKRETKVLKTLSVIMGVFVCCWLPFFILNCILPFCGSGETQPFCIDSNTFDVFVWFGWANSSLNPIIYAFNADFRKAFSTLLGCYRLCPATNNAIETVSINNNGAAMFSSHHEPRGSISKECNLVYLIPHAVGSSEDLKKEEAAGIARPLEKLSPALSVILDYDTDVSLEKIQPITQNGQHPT

## Cc1ccc(C2CCN(CC(=O)Nc3cccc(C)c3)CC2)cc1
[1]
  EC50: Not Active
[2]
  EC50: Not Active
[3]
  EC50: Not Active
[4]
  Ki: 3.68 µM
[5]
  Ki: 0.11 µM
[6]
  IC50: 7.35 µM
[7]
  EC50: Not Active
[8]
  INH: 100%
[9]
  IC50: Not Active
[10]
  IC50: 3.06 µM
[11]
  inhibition (INH): 100%
[12]
  EC50: Not Active

## Cc1cccc(NC(=O)CN2CCN(c3cccc4ccccc34)CC2)c1
[1]; read-out: EC50
  EC50: 0.108 µM
[2]
  EC50: Not Active
[3]
  EC50: Not Active
[4]
  Ki: 11.5 µM
[5]
  Ki: 0.0284 µM
[6]
  IC50: 4.25 µM
[13]
  Ki: 1.25 µM
[14]
  inhibition: 96.7%
[7]
  EC50: Not Active
[8]
  INH: 100%
[15]
  Ki: 0.00165 µM
[9]
  IC50: Not Active
[10]
  IC50: 2.52 µM
[16]
  Emax: 27.8%
[17]
  inhibition: 73.8%
[11]
  inhibition (INH): 100%
[12]; read-out: EC50
  EC50: 9.21 µM
[18]
  Emax: 16.4%

## Cc1ccc(C2CCN(CC(=O)Nc3cccc(C)c3)CC2)nc1
[1]
  EC50: Not Active
[2]
  EC50: Not Active
[3]
  EC50: Not Active
[4]
  Ki: > 50 µM
[5]
  Ki: 0.0417 µM
[6]
  IC50: 0.394 µM
[13]
  Ki: > 10 µM
[7]
  EC50: Not Active
[8]
  INH: 100%
[15]
  Ki: 0.00687 µM
[9]
  IC50: Not Active
[10]
  IC50: 0.453 µM
[11]
  inhibition (INH): 100%
[12]
  EC50: Not Active

## CCc1cccc(NC(=O)CN2CCN(c3ccc(Cl)cn3)CC2)c1
[1]
  EC50: Not Active
[2]
  EC50: Not Active
[3]
  EC50: Not Active
[4]
  Ki: > 50 µM
[5]
  Ki: 0.172 µM
[6]
  IC50: 10.4 µM
[7]
  EC50: Not Active
[8]
  INH: 100%
[9]
  IC50: Not Active
[10]
  IC50: 7.06 µM
[11]
  inhibition (INH): 100%
[12]
  EC50: Not Active

## CCc1cccc(NC(=O)CN2CCC(c3ccccn3)CC2)c1
[1]; read-out: EC50
  EC50: 0.539 µM
[2]
  EC50: Not Active
[3]
  EC50: Not Active
[4]
  Ki: 0.496 µM
[5]
  Ki: 0.0823 µM
[6]
  IC50: 2.62 µM
[7]
  EC50: Not Active
[8]
  INH: 100%
[9]
  IC50: Not Active
[10]
  IC50: 1.91 µM
[11]
  inhibition (INH): 96.6%
[12]
  EC50: Not Active

## Cc1cccc(NC(=O)CN2CCC(c3ccc(Cl)cc3)CC2)c1
[1]
  EC50: Not Active
[2]
  EC50: Not Active
[3]
  EC50: Not Active
[4]
  Ki: 26.3 µM
[7]
  EC50: Not Active
[8]
  INH: 100%
[9]
  IC50: Not Active
[11]
  inhibition (INH): 97.5%
[12]
  EC50: Not Active

## Cc1cccc(NC(=O)CCN2CCN(c3ncccn3)CC2)c1
[1]; read-out: EC50
  EC50: 0.568 µM
[2]
  EC50: Not Active
[3]
  EC50: Not Active
[4]
  Ki: 4.53 µM
[19]
  Activity: inactive
[5]
  Ki: 0.526 µM
[6]
  IC50: 0.43 µM
[13]
  Ki: 9.35 µM
[7]
  EC50: Not Active
[8]
  INH: 94.6%
[15]
  Ki: 0.033 µM
[9]; read-out: IC50
  IC50: > 50 µM
[10]
  IC50: 2.12 µM
[20]
  Activity: inactive
[21]
  inhibition: inactive
[12]
  EC50: Not Active
[22]
  inhibition: inactive

## Cc1cccc(NC(=O)CN2CCN(c3ccc(Cl)cn3)CC2)c1
[1]
  EC50: Not Active
[2]
  EC50: Not Active
[3]
  EC50: Not Active
[4]
  Ki: > 50 µM
[5]
  Ki: 0.095 µM
[6]
  IC50: 7.78 µM
[13]
  Ki: > 10 µM
[7]
  EC50: Not Active
[8]
  INH: 100%
[15]
  Ki: 0.0125 µM
[9]
  IC50: Not Active
[10]
  IC50: 4.7 µM
[11]
  inhibition (INH): 98.3%
[12]
  EC50: Not Active
